Measurements gathered from unrelated publications.
Lines come from different studies, so protocols differ.
KIT: Mast/stem cell growth factor receptor Kit (KIT, Homo sapiens, UniProt P10721)
KIT V559D/V654A: Mast/stem cell growth factor receptor Kit (KIT, Homo sapiens, UniProt P10721, V559D/V654A)
KIT L576P: Mast/stem cell growth factor receptor Kit (KIT, Homo sapiens, UniProt P10721, L576P)
KIT D816V: Mast/stem cell growth factor receptor Kit (KIT, Homo sapiens, UniProt P10721, D816V)
KIT T670I/V559D: Mast/stem cell growth factor receptor Kit (KIT, Homo sapiens, UniProt P10721, T670I/V559D)
KIT autoinhibited: Mast/stem cell growth factor receptor Kit, autoinhibited (KIT, Homo sapiens, UniProt P10721)
KIT A829P: Mast/stem cell growth factor receptor Kit (KIT, Homo sapiens, UniProt P10721, A829P)
KIT D816H: Mast/stem cell growth factor receptor Kit (KIT, Homo sapiens, UniProt P10721, D816H)

Compound | target | read-out | technique | tested at | remaining binding
CCc1ccccc1C(=O)Nc1n[nH]c2c(C)c(F)c(C3C(C#N)=C(C)N(C)C(C)=C3C#N)cc12 | KIT | cell-free assay | competition with immobilised ligand | 1 µM | 84%
Cc1cnn2ncc(-c3ccnc(N(C)C)n3)c2c1 | KIT V559D/V654A | binding |  | 1 µM | 100%
CC1=C(C#N)C(c2ccc3c(c2)c(NC(=O)c2ccccc2C)nn3C)C(C#N)=C(C)N1 | KIT L576P | cell-free assay | competition with immobilised ligand | 1 µM | 100%
F[C@@H]1CCN(c2nccc(-c3cnn4ncccc34)n2)C1 | KIT D816V | binding |  | 1 µM | 100%
COc1ccc2cc(OCC3(C(=O)O)CN(C(=O)c4ccc(F)cc4)C3)ccc2c1 | KIT T670I/V559D | cell-free assay | competition with immobilised ligand | 1 µM | 100%
CN1CCN(c2ccc(Nc3nccc(-c4ccccc4)n3)cc2C(F)(F)F)CC1 | KIT D816V | binding |  | 10 µM | 6.8%
O=C(N1CCS(=O)(=O)CC1)N1C[C@H](c2ccc(OC(F)(F)F)cc2)C[C@H](c2nc(C3CC3)no2)C1 | KIT autoinhibited | cell-free assay | competition with immobilised ligand | 1 µM | 100%
O=C(c1ccc(Nc2ncc(Cl)c(-c3ccc(Cl)s3)n2)cc1)N1CCC(N2CCCC2)CC1 | KIT V559D/V654A | binding | competition with immobilised ligand | 1 µM | 9.3%
CCN1CCN(Cc2ccc(C(=O)Nc3ccc(C)c(Oc4ccc5c(c4)CC(=O)N5)c3)cc2C(F)(F)F)CC1 | KIT L576P | binding | competition with immobilised ligand | 1 µM | 2.9%
O=S(=O)(NC1CCC(c2cc(F)ccc2F)(S(=O)(=O)c2ccc(Cl)cc2)CC1)C(F)(F)F (stereo not drawn) | KIT V559D/V654A | cell-free assay | competition with immobilised ligand | 1 µM | 88%
Cc1cnc(Nc2ccc(C(=O)N3CCC(N4CCCC4)CC3)cc2)nc1-c1cc2ccccc2s1 | KIT A829P | binding | competition with immobilised ligand | 1 µM | 7.2%
C[C@@H]1CCN(c2nccc(-c3cnn4ncccc34)n2)C1 | KIT D816H | binding |  | 1 µM | 79%
C=CC(=O)N1CCC(C(=O)NCC(=O)N2CCN(c3nc(-c4cnc(N)nc4C(F)F)nc(N4CCOCC4)n3)CC2)CC1 | KIT D816V | binding | competition with immobilised ligand | 1 µM | 79%
COc1ccnn2ncc(-c3ccnc(N(C)C)n3)c12 | KIT L576P | binding |  | 1 µM | 100%
O=C(NC[C@@H]1[C@H]2CN(C(=O)OCc3cc(C(F)(F)F)cc(C(F)(F)F)c3)C[C@@H]12)c1ccc2[nH]nnc2c1 | KIT D816H | cell-free assay | competition with immobilised ligand | 1 µM | 100%
O=C(c1ccc(Nc2ncc(Cl)c(-c3cc4ccccc4s3)n2)cc1)N1CCC(N2CCCC2)CC1 | KIT D816H | binding | competition with immobilised ligand | 1 µM | 22%
O=C(Nc1c[nH]nc1C(=O)NC1CCNCC1)c1cc(F)cc(F)c1 | KIT T670I/V559D | binding | competition with immobilised ligand | 1 µM | 100%
O=C(NCCCN1CCOCC1)c1ccc(Nc2ncc(Cl)c(-c3ccc(Cl)s3)n2)cc1 | KIT A829P | binding | competition with immobilised ligand | 1 µM | 16%
N[C@@H]1CCN(c2nccc(-c3cnn4ncccc34)n2)C1 | KIT autoinhibited | binding |  | 1 µM | 80%
O=c1nc(-c2ccccn2)sc2ccccc12 | KIT V559D/V654A | binding | competition with immobilised ligand | 1 µM | 100%
CN(c1nccc(-c2cnn3ncccc23)n1)C1CC1 | KIT L576P | binding |  | 1 µM | 100%
CNC(=O)[C@@H]1CC[C@@H](n2c(-c3ccc4cnccc4c3)nc3ccc(C(=O)NCc4cccc(C(N)=O)c4)cc32)C1 | Mast/stem cell growth factor receptor Kit (KIT, Homo sapiens, UniProt P10721, V559D) | binding | competition with immobilised ligand | 1 µM | 100%
c1cnn2ncc(-c3ccnc(N4CCC45COC5)n3)c2c1 | KIT | binding |  | 1 µM | 90%
Nc1ncc2c(n1)-c1c([nH]c3ccc(C#CC4CC4)cc13)CCCC2 | KIT D816V | binding | competition with immobilised ligand | 1 µM | 100%
